# High-throughput results (PubChem)
# XiGFP reactiv: reactivates the inactive X chromosome in mouse fibroblasts; activation, % at 7.58 µM; 0.055% of 360,000 active; XiGFP mouse fibroblasts, % GFP-positive cells imaging, 3 d; cells co-treated with 5-aza-dC sensitizer; scaled so ellipticine positive control = 100%;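 active = mean normalized replicate activation at least 10% and every replicate at or above 10%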;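 note: 0% = median of on-plate neutral control wells and 100% = ellipticine 6 µM median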
#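 Schedule: 3 d treatment, 15 min room-temperature fixation; system: 68-5-11 XiGFP fibroblast line; buffer or medium: DMEM plus 5-aza-dC sensitizer; control set: ellipticine 6 µM positive control; compound: one concentration, pinned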
# CaV13 FRET inh: Primary screen for inhibitors of IQ motif and Ca2+-dependent inactivation inhibitor domain binding in CACNA1D, Förster resonance energy transfer in living cells, …; HEK cells, CFP/YFP FRET ICDI-IQ, plate reader, 10 min; percent FRET-ratio fall versus neutral wells; inhibition, % at 12.3 µM; 0.098% of 340,000 active; AID 743397;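 active = mean replicate inhibition of at least 30% and at least 1% of replicates passing that level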;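 note: 0% = median of the neutral control wells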
# PvdQ acylase: P. aeruginosa PvdQ acylase inhibition; inhibition, % at 10 µM; 0.063% of 340,000 active; purified PvdQ acylase, fluorescence plate reader; in the data active = inhibition above about 30%, passing the limit was not always enough;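 note: 0% = vehicle neutral wells and 100% = reference inhibitor wells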
# ERAP1 HTS inh: inhibitors of human ERAP1 aminopeptidase; Q9NZ08; recombinant ERAP1, Leu-AMC fluorescence, 60 min; inhibition, % at 10.7 µM; 0.15% of 340,000 active; AID 652197;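 active = mean replicate inhibition of at least 30%, or all replicates individually reaching that 30% level; inactive = mean below 30% and not every replicate reaching it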;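 note: 0% = neutral control wells and 100% = L-leucinethiol positive control wells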
# Active calls of the source: *; i = inactive; x = not tested or not shown; + = active, no number. A selection: hits, their analogues and other compounds. The true share with any hit is near 0.27%.
SMILES,XiGFP reactiv,CaV13 FRET inh,PvdQ acylase,ERAP1 HTS inh
Cc1cc(C)nc(NS(=O)(=O)c2ccc(NC(=O)c3ccc(N4C(=O)CCC4=O)cc3)cc2)n1,0,-19,44*,x
CN(Cc1ccccc1)c1ncnc2ccc(Br)cc12,x,x,97*,x
COc1ccc2c(c1)[N+](C)(C)C(C)(C)C=C2C,0,-1,-14,45*
COc1ccc(CNC(=O)c2sc(=O)n(Cc3ccc(-c4ccccc4)cc3)c2C)cc1OC,0,-7,x,-1
O=C(COC(=O)c1cc(S(=O)(=O)N2CCCCC2)ccc1N1CCOCC1)c1ccccc1Cl,0,64*,x,0
COc1ccc(/C=N/NC(=O)c2cccc([N+](=O)[O-])c2)cc1OC,0,13,3,-1
COc1ccc2c3c([nH]c2c1)[C@H](CO)N(C(=O)c1ccncc1)CC31CN(Cc2cccnc2)C1,0,x,x,x
COc1ccc(S(=O)(=O)N(C)C[C@@H]2Oc3ncccc3C(=O)N([C@H](C)CO)C[C@@H]2C)cc1,0,x,x,42*
O=C1c2cccc3c([N+](=O)[O-])ccc(c23)C(=O)N1Cc1cccnc1,20*,-250,-6,6
CCc1nc2ccc(C(=O)NCCc3c[nH]c4ccccc34)cn2c1N(C=O)CCC(C)C,0,38*,x,-1
NNC(=O)c1sc(-c2ccc(Cl)cc2)cc1N,19*,-5,-4,0
[O-]/[N+](=C/c1ccccc1)c1ccccc1,0,45*,-4,2
CS(=O)(=O)N(CC(=O)N1CCOCC1)c1cccc(Cl)c1,0,-15,x,34*
CCCCNC(=O)c1cc2c(=O)n3cccc(C)c3nc2n(CCN2CCOCC2)c1=N,x,x,-7,x
COc1ccc(-c2cc(C(F)(F)F)nc(S(=O)(=O)CCCC(=O)Nc3cccnc3Cl)n2)cc1OC,0,-5,-14,50*
N#Cc1cccnc1Nc1ccc(Cl)cc1,0,-19,32*,1
COc1cccc(S(=O)(=O)N[C@@H]2CC[C@H](CC(=O)NCc3ccc(Cl)cc3)O[C@@H]2CO)c1,0,x,x,1
Cc1ccc(SC(C)C(=O)NCc2ccncc2)cc1 (stereo not given),0,-2,-9,82*
C[C@@H]1CN([C@@H](C)CO)S(=O)(=O)c2ccc(C#CC3CC3)cc2O[C@H]1CN(C)C(=O)c1cccnc1,-1,x,x,1
C[N+]1(CC2COC3(CCCCC3)O2)CCCC1 (stereo not given),0,-3,-2,81*
O=C(NCC1CCCCC1)c1cc(Br)ccc1Cl,0,-2,34*,1
O=C(NC[C@H]1CC[C@H]2[C@H](CN2Cc2cccc(Cl)c2)O1)C1CCOCC1,x,x,x,-1
O=C(O)CN1C(=O)C2(OCCO2)c2cc(Br)ccc21,0,-21,14,1
Cc1ccc(OCCC(=O)OCC(=O)Nc2ccc(C)c(S(=O)(=O)N3CCOCC3)c2)cc1,0,-6,8,0
NC(=O)c1cc2ccc(O)cc2oc1=NCc1ccccc1,x,33*,-12,i
SMILES,XiGFP reactiv,CaV13 FRET inh,PvdQ acylase,ERAP1 HTS inh
O=C(O)c1cccc(NC(=O)c2cn(-c3ccccc3)nc2-c2cccc(Br)c2)c1,0,69*,-19,-35
CNC[C@@H]1Oc2c(NS(C)(=O)=O)cccc2C(=O)N(C)C[C@@H]1C,0,x,x,x
COc1cccc(S(=O)(=O)N(C)C[C@H]2Oc3ncc(Br)cc3C(=O)N([C@H](C)CO)C[C@H]2C)c1,0,x,x,-2
Cc1oc(/N=C/c2ccc(O)cc2O)c(C#N)c1C,0,+,-11,9
CCOC(=O)c1ccc(NC(=O)c2cccc3c2C(=O)N(CC2CCCO2)C3)cc1 (stereo not given),0,-3,-11,1
Cc1[nH]c2ccccc2c1/C=C/c1cc[n+](C)cc1,x,x,3,x
COc1ccc2c3c(n(C)c2c1)[C@H](CO)N(C)CC31CCN(S(=O)(=O)c2cn(C)cn2)CC1,0,x,x,x
CC1CCCC(C)N1CCCNC(=O)c1cc2c(s1)-c1ccccc1OC2 (stereo not given),0,-8,0,32*
CC1CCC(C(C)C)C(OCC(O)C[N+]2(C)CCCCC2)C1 (stereo not given),0,0,4,103*
Cc1ccc(-c2nc(CN(C)C3CCOCC3)c(C)o2)s1,0,-5,10,0
COc1ccccc1N(C(=O)CCl)c1cn(C(C)=O)c2ccccc12,0,-19,-3,x
CC(=O)Oc1ccc2cc(-c3nc4ccccc4n3C)c(=O)oc2c1,x,33*,6,x
COc1ccccc1NS(=O)(=O)c1cc(NC(=O)CCNC(C)=O)ccc1C,0,151*,-6,0
Cc1ccc(C(=O)C=Cc2ccc3c(c2)OCO3)c(C)c1,0,-5,x,-5
CC1CCCCC1NC(=O)COC(=O)CN1C(=O)c2ccccc2C1=O (stereo not given),0,-2,-14,-3
CCOC(=O)/C(CCC[N+](C)(CC)CC)=N\O,0,-3,9,111*
C[C@@H]1CN([C@H](C)CO)C(=O)c2cc(-c3cccc(F)c3)cnc2O[C@@H]1CN(C)C(=O)c1cnccn1,0,x,x,-1
O=C(CCN1CCCCC1)NCC[C@@H]1CC[C@H](NC(=O)c2ccc(F)cc2)[C@H](CO)O1,0,x,x,-1
Cn1c(-c2ccccc2)cc(=O)c2ccccc21,x,-5,-3,x
CC(=O)N1[C@@H]2CN(CC(F)(F)F)C[C@H]1C2c1ccccc1 (stereo not given in full),0,x,x,x
CCc1nnc(NC(=O)c2cc(S(=O)(=O)N3CCOCC3)ccc2N2CCCCC2)s1,0,-2,-11,56*
COc1ccc2nc(C)cc(Nc3ccc(C)cc3)c2c1,0,-3,-9,1
CC1CC(C)CN(CCCNC(=O)c2cc3c(s2)-c2ccccc2OC3)C1 (stereo not given),0,-2,-18,-54
Cc1[nH]c2ccccc2c1/C=N/NC(=O)c1cccc([N+](=O)[O-])c1,0,-5,-4,0
Cc1cccc(OCC(=O)N(C)c2c(N)n(Cc3ccccc3)c(=O)[nH]c2=O)c1C,140*,-2,-11,4
CC[n+]1c(C)sc2c(C)cc(C)cc21,x,-4,-18,21
[O-]/[N+](=C\c1ccccc1)c1ccccc1,1,-10,-6,-2
COc1ccc(COc2ccccc2C(=O)NCc2ccccc2)cc1F,23*,-5,4,x
CCN(CC)CCCNc1nc(C)cc(COC)c1C#N,0,45*,2,1
Cc1cccc(CN(C)C[C@@H]2Oc3ncc(C#CCN(C)C)cc3C(=O)N([C@H](C)CO)C[C@@H]2C)c1,0,x,x,x
